FID counter: fluorescent intercalator displacement, NS3 helicase counter-screen; DNA fluorescent intercalator displacement, fluorescence; inhibition, % at 7.9 µM; 290,000 tested, 0.17% active; AID 1845; in the data active means inhibition above about 37%;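 further: 0% = vehicle and 100% = reference compound; higher means more ethidium bromide displaced from hairpin DNA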
UBC9 SUMO inh: inhibitors of human SUMOylation (UBC9). P63279. HTRF SUMOylation assay, SAE1/SAE2 + UBC9, in vitro. 290,000 tested, 0.36% active. inhibition, % at 35 µM; in the data active means inhibition above about 50%, passing the limit was not always enough
Target sequence (P63279 whole entry, looked up): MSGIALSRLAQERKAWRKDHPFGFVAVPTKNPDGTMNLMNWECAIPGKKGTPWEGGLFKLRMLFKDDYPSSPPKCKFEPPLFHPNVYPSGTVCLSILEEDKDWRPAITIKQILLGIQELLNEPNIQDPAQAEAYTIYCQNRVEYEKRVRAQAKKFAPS
NALP1 yeast inh: inhibitors of NALP1 inflammasome in yeast; S. cerevisiae NALP1/ASC/caspase-1 growth, X-gal OD620, 72 h; inhibition, % at 10 µM; 280,000 tested, 0.61% active; AID 2071; in the data active means inhibition mostly above about 24%, no sharp cut-off; inactive means mostly below about 32%
VIM-2 inh: blocks Pseudomonas aeruginosa VIM-2 metallo-beta-lactamase; AID 1527; purified VIM-2, nitrocefin hydrolysis, epi-absorbance fluorescence; inhibition, % at 5.6 µM; 290,000 tested, 0.89% active;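 active means inhibition above the mean of all tested compounds plus 3 SD, cutoff set per screening run, cut at about 7.5% in these data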;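 further: red hydrolysis product quenches plate fluorescence so inhibitors raise well fluorescence; 0% = enzyme with DMSO and 100% = DMSO without enzyme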
Mot1-301 SUMO: blocks SUMOylation pathway, rescuing yeast Mot1-301 growth | AID 2716 | S. cerevisiae Mot1-301 growth rescue, ATP luminescence, 38.5C; percent above DMSO median, 100 means doubled | 320,000 tested, 1% active | growth rescue, % at 18.8 µM;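 active means every valid replicate shows activation above 250% relative to neutral control wells; inactive means the rest, any valid replicate at or below 250%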;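 further: OY570 slx delta 5 strain wells were the positive control but not used for scaling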
IMP-1 inhibitor: inhibitors of Pseudomonas aeruginosa IMP-1 metallo-beta-lactamase; purified IMP-1, nitrocefin hydrolysis, epi-absorbance fluorescence; inhibition, % at 5.6 µM; 290,000 tested, 0.45% active;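 active means inhibition above the mean plus 3 SD of all compounds in the same screening run, cut at about 4.5% in these data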;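 further: 0% = IMP-1 with DMSO and 100% = DMSO wells lacking enzyme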
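system = purified recombinant IMP-1 beta-lactamase | amount = 0.2 nM IMP-1, as dispensed | medium = HEPES buffer pH 7.1 with ZnSO4 and Brij 35 | times = 25 °C, 15 min preincubation, 25 min reaction | detection = plate fluorescence quenching by hydrolysis product, ex 480/em 530 nm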
Yeast Mot1 SUMO: inhibits SUMO pathway, affecting Mot1-301 yeast growth | shares compounds with Mot1-301 SUMO | S. cerevisiae Mot1-301 galactose growth, ATP luminescence, 24 h; -100 = growth of slx-deleted rescue strain | growth activity, percent, % at 42 µM | 2,300 tested, under 10 active;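 active means Signal drops as the depositor expects, and the fitted half-maximal dose is no more than ten times the top valid tested dose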;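 further: more negative values mean stronger growth rescue toward the control strain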
Starred values were filed as active, the others as inactive. Rows were chosen to be rich in hits. Some 2.9% of all compounds tested hit in one or more screens of this group.

Screening CC1CN(Cc2ccccc2)c2nc3c(c(=O)[nH]c(=O)n3C)n2C1 (centres undefined) returned FID counter -13, UBC9 SUMO inh 10, VIM-2 inh 2, Mot1-301 SUMO 475*, IMP-1 inhibitor -4 and Yeast Mot1 SUMO 0.
Screening O=C(NCC1CCN(Cc2ccccc2Cl)CC1)Nc1ccccc1F returned FID counter 16, UBC9 SUMO inh -13, NALP1 yeast inh 25, VIM-2 inh -2, Mot1-301 SUMO 606*, IMP-1 inhibitor -1 and Yeast Mot1 SUMO 0.
For CCOC(=O)N1CCN(C(=O)c2cccn3c(=O)c4c5c(sc4nc23)CCCC5)CC1 the results were FID counter -6, UBC9 SUMO inh 14, NALP1 yeast inh 34, VIM-2 inh -4, Mot1-301 SUMO -30 and IMP-1 inhibitor -3.
`Cc1cc(Cl)c2oc(C(=O)NC3CCC(O)CC3)c(C)c2c1` (centres undefined) gave FID counter -35, UBC9 SUMO inh 4, NALP1 yeast inh 7, VIM-2 inh 6, Mot1-301 SUMO active, IMP-1 inhibitor -1 and Yeast Mot1 SUMO 0.
For CC(OC(=O)c1cnc2ccccc2n1)c1ccccc1Cl (centres undefined) the results were FID counter -28, UBC9 SUMO inh -4, NALP1 yeast inh 28, VIM-2 inh 2, Mot1-301 SUMO 7 and IMP-1 inhibitor -4.
For COc1ccc(C)cc1NC(=O)CN1CCN(C/C=C/c2ccccc2)CC1 the results were FID counter -2, UBC9 SUMO inh -7, NALP1 yeast inh 38, VIM-2 inh -1, Mot1-301 SUMO 172 and IMP-1 inhibitor -2.
For COc1ccc(OC)c(S(=O)(=O)Nc2cccc3c(O)cccc23)c1 the results were Mot1-301 SUMO -1.
Screening c1ccc(-c2cc3ccccc3cn2)cc1 returned Mot1-301 SUMO 372* and Yeast Mot1 SUMO -1.
For COc1ccc(/C=C/C(=O)NC(=S)Nc2ccccn2)cc1 the results were FID counter -13, UBC9 SUMO inh 15, NALP1 yeast inh -9, VIM-2 inh -1, Mot1-301 SUMO 900*, IMP-1 inhibitor -1 and Yeast Mot1 SUMO 0.
Screening CCOC(=O)CSc1nc2sc(C)c(C)c2c(=O)[nH]1 returned FID counter -2, UBC9 SUMO inh 21, NALP1 yeast inh 17, VIM-2 inh 1, Mot1-301 SUMO -17 and IMP-1 inhibitor -2.
For Cc1cc(OCC(=O)NNC(=O)c2cccs2)ccc1Br the results were FID counter -7, UBC9 SUMO inh 22, NALP1 yeast inh 12, VIM-2 inh 0, Mot1-301 SUMO -13 and IMP-1 inhibitor -2.
`c1ccc(-c2noc(CC3CCCCC3)n2)nc1` gave FID counter -10, UBC9 SUMO inh -1, NALP1 yeast inh 13, VIM-2 inh -1, Mot1-301 SUMO -4 and IMP-1 inhibitor -3.
CCOC(=O)c1sc2ncnc(N3CCN(c4ccc(OC)cc4)CC3)c2c1C was read as FID counter -1, UBC9 SUMO inh 3, NALP1 yeast inh 6, VIM-2 inh 1, Mot1-301 SUMO 623*, IMP-1 inhibitor -2 and Yeast Mot1 SUMO 1.
Screening COc1ccc(OC)c(/C=C2\SC(=S)N(NS(=O)(=O)c3ccccc3)C2=O)c1 returned FID counter -21, UBC9 SUMO inh 24, NALP1 yeast inh -11, VIM-2 inh -2, Mot1-301 SUMO -11 and IMP-1 inhibitor -1.
For CSc1ccccc1NC(=O)COc1nsnc1N1CCOCC1 the results were FID counter -30, UBC9 SUMO inh 3, NALP1 yeast inh 18, VIM-2 inh 1, Mot1-301 SUMO 413*, IMP-1 inhibitor -3 and Yeast Mot1 SUMO 0.
For Cc1ccc(S(=O)(=O)N2CCCCC2C(=O)NCc2ccco2)cc1 (centres undefined) the results were FID counter -11, UBC9 SUMO inh 12, NALP1 yeast inh -7, VIM-2 inh -4, Mot1-301 SUMO 0 and IMP-1 inhibitor -3.
